Data set [1] deals with T1, Vitamin D3 receptor (Homo sapiens, UniProt P11473).
T1 sequence (P11473 whole entry): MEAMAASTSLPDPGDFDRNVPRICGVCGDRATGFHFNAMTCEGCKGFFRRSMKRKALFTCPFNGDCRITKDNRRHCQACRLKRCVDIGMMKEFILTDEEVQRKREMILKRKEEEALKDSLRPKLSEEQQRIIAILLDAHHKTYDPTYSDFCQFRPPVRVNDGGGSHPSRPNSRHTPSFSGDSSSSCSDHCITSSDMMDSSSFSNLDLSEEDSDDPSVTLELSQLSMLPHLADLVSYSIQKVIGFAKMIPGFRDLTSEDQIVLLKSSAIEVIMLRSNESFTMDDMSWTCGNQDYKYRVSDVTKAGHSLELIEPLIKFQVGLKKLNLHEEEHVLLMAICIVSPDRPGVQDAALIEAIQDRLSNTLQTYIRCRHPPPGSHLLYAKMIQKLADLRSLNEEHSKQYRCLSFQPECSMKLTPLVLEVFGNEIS
The experiment in a line: Agonist activity at VDR-LBD (unknown origin) expressed in Escherichia coli assessed as SRC2-3 coactivator peptide recruitment after 30 mins by fluorescence polarization assay.

Data set [2] deals with T1, Vitamin D3 receptor. The data set can be described thus: Antagonist activity against VDR-LBD (unknown origin) expressed in Escherichia coli assessed as inhibition of VDR agonist LG190178-induced SRC2-3 coactivator peptide recruitment after 30 mins by fluorescence polarization assay. For orientation: Fluorescence polarisation rises when a labelled molecule tumbles more slowly, as on binding a larger partner.

Data set [3] concerns the target T1, Vitamin D3 receptor. The experiment in a line: Agonist activity at VP16 tagged-VDR-LBD (unknown origin) expressed in HEK293T cells assessed as SRC1 coactivator peptide recruitment after 16 hrs by luciferase reporter gene based two hybrid assay. The format is cell-based, HEK-293T.
Data set [4] addresses T1, Vitamin D3 receptor. The data set can be described thus: Antagonist activity against VP16 tagged-VDR-LBD (unknown origin) expressed in HEK293T cells assessed as inhibition of 1,25-dihydroxyvitamin D3-induced SRC1 coactivator peptide recruitment after 16 hrs by luciferase reporter gene based two hybrid assay. The data set is classed as cell-based, HEK-293T. A general note: A reporter such as luciferase makes a cellular process visible.

A short description of data set [5]: Cytotoxicity against HEK293T cells assessed as reduction in cell viability after 18 hrs by CellTiter-Glo luminescence assay. The format is cell-based, HEK-293T. Particulars: human, read-out: LD50. (In general: ATP-based viability assays read luminescence as a measure of living cells.)
Data set [6] deals with T2, Vitamin D3 receptor (Homo sapiens) (UniProt P11473).
T2 sequence (whole entry): T1 sequence (P11473 whole entry)
The experiment in a line: Agonist activity at VP16 tagged-VDR-LBD (unknown origin) expressed in HEK293T cells assessed as SRC1 coactivator peptide recruitment after 16 hrs by luciferase reporter gene based two hybrid assay relative to 1,25-dihydroxyvitamin D3. To be noted: HEK-293T. The data set is classed as cell-based. Summed up: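 HEK293T cells were lipid-transfected with VP16-VDR-LBD, SRC1-GAL4 and 4×UAS luciferase reporter plasmids for 16 h. Cells were then plated at 15,000/well on matrigel in phenol-red-free DMEM with 2% charcoal-treated FBS. Three experiments in quadruplicate; nonlinear regression.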

The target in data set [7] is T2, Vitamin D3 receptor (Homo sapiens). The data set can be described thus: Agonist activity at VDR-LBD in human DU145 cells assessed as CYP24A1 expression at 7.5 uM after 18 hrs by qRT-PCR method relative to 1alpha,25-dihydroxyvitamin D3. The format is cell-based. To be noted: DU-145. An outline of the steps: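 Non-transfected DU145 cells were grown in DMEM with 10% heat-inactivated FBS and plated on matrigel-coated 6-well plates overnight at 37°C. Total RNA was isolated and CYP24A1 fold change was measured by real-time RT-PCR (Ct method). Experiments were run in triplicate; significance by Dunnett ANOVA.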

The target of data set [8] is T1, Vitamin D3 receptor. The experiment in a line: Agonist activity at human VP16 tagged-VDR-LBD after 16 hrs by luciferase reporter gene based transcription assay. Summed up:
(§1)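 HEK293T cells were lipid-transfected with hVDR-Gal4 and 4×UAS luciferase reporter plasmids for 16 h. Cells were then plated at 15,000/well on matrigel in phenol-red-free DMEM with 2% charcoal-treated FBS. Compounds (1:3 serial dilution, max final 150 µM) were added after 4 h and incubated 16 h at 37°C; readout by Bright-Glo luminescence. […] Three experiments in quadruplicate; nonlinear regression.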

Data set [9] concerns the target T2, Vitamin D3 receptor (Homo sapiens). The data set can be described thus: Agonist activity at human VP16 tagged-VDR-LBD after 16 hrs by luciferase reporter gene based transcription assay relative to 1,25-dihydroxyvitamin D3. Summed up:
as §1

Data set [10] has the same target. The experiment in a line: Agonist activity at VDR-LBD in human DU145 cells assessed as CYP24A1 expression at 7.5 uM in presence of 20 nM 1alpha,25-dihydroxyvitamin D3 after 18 hrs by qRT-PCR method. The data set is classed as cell-based. Particulars: DU-145. Summed up: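 Non-transfected DU145 cells were grown in DMEM with 10% heat-inactivated FBS and plated on matrigel-coated 6-well plates overnight at 37°C. […] Total RNA was isolated and CYP24A1 fold change was measured by real-time RT-PCR (Ct method). Experiments were run in triplicate; significance by Dunnett ANOVA.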

Activity calls are given as the source filed them. No cut-off for these calls is given here.

One may read the EC50 as the concentration needed to bring the measured effect to its halfway point. For orientation: IC50 means the midpoint of a concentration-inhibition curve. Turning to `C[C@H](CCC(=O)O)[C@H]1CC[C@H]2[C@@H]3[C@@H](O)C[C@@H]4C[C@H](O)CC[C@]4(C)[C@H]3CC[C@]12C` [URSODIOL], the EC50 in data set [1] and in data set [3] was over 150 µM in each case. The IC50 in data set [2] was over 150 µM; in data set [4], over 50 µM. Also, the CC50 at 18 h in data set [5] is over 150 µM.
For `C=C1/C(=C\C=C2/CCC[C@]3(C)[C@@H]([C@H](C)CC(=O)O)CC[C@@H]23)C[C@@H](O)C[C@@H]1O`, the values for the EC50 in data set [1] and in [3] were over 100 µM and 0.87 µM, respectively. The IC50 in data set [2] was 2.29 µM; in [4], over 100 µM. Further, in data set [6], the Efficacy was 55%. In data set [5], the CC50 at 18 h was over 100 µM. The outcome in data set [7] was Active.
Regarding `C[C@H](CCC(=O)O[C@@H]1O[C@H](C(=O)O)[C@@H](O)[C@H](O)[C@H]1O)[C@H]1CC[C@H]2[C@@H]3CC[C@@H]4C[C@H](O)CC[C@]4(C)[C@H]3CC[C@]12C`, the EC50 was over 150 µM in data set [1], 6.52 µM in data set [3] and 21.3 µM in [8]. The figures for the IC50 in data set [2] and in [4] were 2.86 µM and over 150 µM, respectively. The figures for the Efficacy in data set [6] and in [9] were 29% and 70%, respectively. Also, in data set [5], the CC50 at 18 h is over 150 µM. For the same molecule, the outcome in data set [7] and in data set [10] was Active.
With `COC(=O)CC[C@@H](C)[C@H]1CC[C@H]2[C@@H]3CC[C@@H]4C[C@H](O)CC[C@]4(C)[C@H]3CC[C@]12C`, the EC50 in data set [1] and in [3] was over 150 µM in each case. The results for the IC50 in data set [2] and in data set [4] were over 150 µM and 15.1 µM, respectively. The CC50 at 18 h in data set [5] was 50.4 µM.
For the molecule `C[C@H](CCC(=O)O)[C@H]1CC[C@H]2[C@@H]3CC[C@@H]4C[C@H](O)CC[C@]4(C)[C@H]3C[C@H](O)[C@]12C` [DEOXYCHOLIC ACID], the EC50 in [1] and in [3] was over 150 µM each time. Further, the results for the IC50 in data set [2] and in data set [4] were over 150 µM and over 50 µM, respectively. In addition, the CC50 at 18 h in data set [5] was over 150 µM.
As to `C[C@H](CCC(=O)NCC(=O)O)[C@H]1CC[C@H]2[C@@H]3CC[C@@H]4C[C@H](O)CC[C@]4(C)[C@H]3CC[C@]12C` [LITHOGLYCOCHOLATE], the EC50 in data set [1] and in data set [3] was over 150 µM each time. Also, the IC50 was 40.1 µM in data set [2] and over 50 µM in data set [4]. In addition, the CC50 at 18 h in data set [5] was over 150 µM.
As to `C[C@H](CCC(=O)O)[C@H]1CC[C@H]2[C@@H]3CC[C@@H]4C[C@H](O)CC[C@]4(C)[C@H]3CC[C@]12C` [LITHOCHOLIC ACID], the CC50 at 18 h in data set [5] stood at 55.9 µM.
Turning to `C[C@H](CCC(=O)O)[C@H]1CC[C@H]2[C@@H]3CC[C@@H]4C[C@H](O[C@@H]5O[C@H](C(=O)O)[C@@H](O)[C@H](O)[C@H]5O)CC[C@]4(C)[C@H]3CC[C@]12C`, the EC50 in data set [1] is over 50 µM; in data set [3] it was 20.5 µM; in data set [8], 12.3 µM. In addition, the half-inhibitory concentration (IC50) in data set [2] was 31.5 µM; in data set [4] it was over 150 µM. The Efficacy in [6] is 49%; in [9], 55%. In addition, the CC50 at 18 h in data set [5] is over 150 µM. Besides, the result in data set [7] was inactive.
Consider `C[C@H](CCC(=O)O)[C@H]1CC[C@H]2[C@@H]3[C@H](O)C[C@@H]4C[C@H](O)CC[C@]4(C)[C@H]3CC[C@]12C` [CHENODIOL], for which the EC50 in [1] and in data set [3] was over 150 µM each time. Moreover, the IC50 in data set [2] was over 150 µM; in data set [4], over 50 µM. Further, in [5], the CC50 at 18 h is over 150 µM.
As for `C[C@H](CCC(=O)O)[C@H]1CC[C@H]2[C@@H]3CC[C@@H]4C[C@H](OS(=O)(=O)O)CC[C@]4(C)[C@H]3CC[C@]12C`, the EC50 in data set [1] and in [3] was over 150 µM in each case. Moreover, the IC50 is 23.3 µM in data set [2] and over 50 µM in data set [4]. For the same molecule, the CC50 at 18 h in data set [5] was over 150 µM.
Consider `CC(=O)O[C@@H]1CC[C@@]2(C)[C@H](CC[C@@H]3[C@@H]2CC[C@]2(C)[C@@H]([C@H](C)CCC(=O)O)CC[C@@H]32)C1`, for which the EC50 in data set [1] was over 150 µM; in [3] it was 1.49 µM. Also, the IC50 in data set [2] is 11 µM; in data set [4], over 50 µM. For the same molecule, in data set [5], the CC50 at 18 h is over 50 µM.
On to `C[C@H](CCC(=O)O)[C@H]1CC[C@H]2[C@@H]3C[C@H](O)[C@@H]4C[C@H](O)CC[C@]4(C)[C@H]3CC[C@]12C` [HYODEOXYCHOLIC_ACID], for which the EC50 in data set [1] and in data set [3] was over 150 µM each time. In addition, the IC50 in [2] is over 150 µM; in [4] it was over 50 µM. For the same molecule, the CC50 at 18 h in data set [5] was over 150 µM.
On to `C[C@H](CCC(=O)NCCS(=O)(=O)O)[C@H]1CC[C@H]2[C@@H]3CC[C@@H]4C[C@H](O)CC[C@]4(C)[C@H]3CC[C@]12C` [TAUROLITHOCHOLIC ACID], for which the EC50 in [1] and in [3] was over 150 µM throughout. Also, the IC50 in data set [2] was 14.5 µM; in data set [4], over 50 µM. For the same molecule, the CC50 at 18 h in data set [5] was over 150 µM.
